# Experimental data published in ChEMBL document CHEMBL2034884, “Synthesis, in vitro and in silico screening of ethyl 2-(6-substituted benzo[d]thiazol-2-ylamino)-2-oxoacetates as protein-tyrosine phosphatase 1B inhibitors” (Eur J Med Chem, 2012).
# pIC50, pKi: −log10 of the molar value. Activity calls are given as the source filed them. The calls are words filed in the database; no cut-off is given here.
# Legend:
# [1] = target: T1, Tyrosine-protein phosphatase non-receptor type 1 (Homo sapiens) (UniProt P18031); experiment: Inhibition of human recombinant GST-tagged PTP1B expressed in Escherichia coli TB1 cells using p-NPP as substrate at 40 uM
# T1 sequence (whole entry): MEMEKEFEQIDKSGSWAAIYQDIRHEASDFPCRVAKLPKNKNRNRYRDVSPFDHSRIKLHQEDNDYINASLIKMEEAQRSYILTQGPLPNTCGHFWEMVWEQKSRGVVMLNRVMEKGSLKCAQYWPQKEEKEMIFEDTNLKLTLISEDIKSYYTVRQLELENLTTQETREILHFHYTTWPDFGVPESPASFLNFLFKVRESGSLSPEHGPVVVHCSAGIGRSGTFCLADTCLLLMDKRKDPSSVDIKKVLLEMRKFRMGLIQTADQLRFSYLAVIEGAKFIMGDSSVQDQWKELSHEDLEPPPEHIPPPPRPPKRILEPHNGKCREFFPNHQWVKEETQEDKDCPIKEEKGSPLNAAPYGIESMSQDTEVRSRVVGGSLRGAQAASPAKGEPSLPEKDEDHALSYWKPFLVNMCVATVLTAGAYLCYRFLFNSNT
# Method in brief: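 PTP-1B was cleaved from GST with thrombin and gel-filtered. Assay: 0.075 M β,β-dimethylglutarate buffer pH 7.0 with 1 mM EDTA and 1 mM DTT, 2.5 mM p-NPP, compound 40 μM final, DMSO control, 37 °C, 0.16 μg enzyme per 1 mL assay. Stopped with KOH; p-nitrophenol read at 400 nm. Residual activity is % of control, four assays, mean ± S.E.M.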
# [2] = target: T1, Tyrosine-protein phosphatase non-receptor type 1 (Homo sapiens); experiment: Slow binding inhibition of human recombinant GST-tagged PTP1B expressed in Escherichia coli TB1 cells using p-NPP as substrate
# Method in brief: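 p-Nitrophenol release from p-NPP by PTP-1B was followed over time at 400 nm at several inhibitor concentrations, at 37 °C, pH 7.0. Progress curves were examined for linearity, with and without 30 min enzyme–inhibitor preincubation before the assay.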
# [3] = target: T2, Tyrosine-protein phosphatase non-receptor type 1 (Homo sapiens, UniProt P18031); experiment: Inhibition of human recombinant GST-tagged PTP1B expressed in Escherichia coli TB1 cells using p-NPP as substrate
# T2 sequence (P18031 whole entry): T1 sequence (whole entry)
# [4] = target: T2, Tyrosine-protein phosphatase non-receptor type 1; experiment: Mixed-type inhibition of human recombinant GST-tagged PTP1B expressed in Escherichia coli TB1 cells using p-NPP as substrate by double reciprocal plot analysis
# Method in brief: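 Thrombin-cleaved, gel-filtered PTP-1B in pH 7.0 β,β-dimethylglutarate/EDTA/DTT buffer at 37 °C. Initial p-NPP hydrolysis rates were measured at eight substrate concentrations (0.5–40 mM) with increasing inhibitor concentrations. p-Nitrophenol was read at 400 nm, and Km/Vmax changes were analysed by double reciprocal plots.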
# [5] = target: T1, Tyrosine-protein phosphatase non-receptor type 1 (Homo sapiens); experiment: Reversible inhibition of human recombinant GST-tagged PTP1B expressed in Escherichia coli TB1 cells using p-NPP as substrate at 100 uM after 1 hr at 4 degC
# Method in brief: (§1)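 The enzyme, cleaved from GST, was preincubated for 1 h at 4 °C or 37 °C with 100 μM compound or a DMSO control. It was then diluted 400-fold into assay solution, and residual activity was measured at 37 °C with 5 mM p-NPP final, read at 400 nm. Triplicates, mean ± S.E.M.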
# Rattus norvegicus [6] = experiment: Hypoglycemic activity in normoglycemic Wistar rat at 100 mg/kg, po administered as single dose measured up to 3 hrs post dose; type: functional
# Method in brief: (§2)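 Male Wistar rats (200–250 g), n = 5 per group, given a single oral/intragastric dose suspended in 5% Tween 80. Vehicle controls received 5% Tween 80. Caudal-vein blood was taken at 0, 1, 3, 5 and 7 h and glucose read with a glucose oxidase glucometer. Results are % glycemia change versus 0 h, mean ± S.E.M., ANOVA p < 0.05.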
# Rattus norvegicus [7] = experiment: Hypoglycemic activity in glucose fed normoglycemic Wistar rat assessed as decrease in rise of blood glucose at 100 mg/kg, po single dose measured up to 4 hrs post dose by oral glucose tolerance test; type: functional; parameters: scale not given: the % may be the effect or the level left
# Method in brief: (§3)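 Male Wistar rats (200–250 g), fasted 18 h, n = 5 per group. Test agents were given orally as suspensions at the listed doses, with vehicle controls. A 2 g/kg glucose load was given by the same route 10 min later. Tail-tip blood was sampled at 0, 0.5, 1, 2, 3 and 4 h. Glucose was read by the glucose oxidase glucometer method.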
# [8] = target: T1, Tyrosine-protein phosphatase non-receptor type 1 (Homo sapiens); experiment: Reversible inhibition of human recombinant GST-tagged PTP1B expressed in Escherichia coli TB1 cells using p-NPP as substrate at 100 uM after 1 hr at 37 degC; method in brief: as §1
# Rattus norvegicus [9] = experiment: Hypoglycemic activity in normoglycemic Wistar rat at 100 mg/kg, po administered as single dose measured up to 5 hrs post dose; type: functional; method in brief: as §2
# Rattus norvegicus [10] = experiment: Hypoglycemic activity in glucose-fed normoglycemic Wistar rat assessed as decrease in rise of blood glucose at 4 mg/kg, po single dose measured up to 4 hrs post dose by oral glucose tolerance test; type: functional, organism-based; parameters: dose 4 mg/kg; method in brief: as §3
# Rattus norvegicus [11] = experiment: Hypoglycemic activity in normoglycemic Wistar rat at 10 mg/kg, po administered as single dose measured up to 3 hrs post dose; type: functional, organism-based; parameters: dose 10 mg/kg; method in brief: as §2
# Rattus norvegicus [12] = experiment: Hypoglycemic activity in glucose-fed normoglycemic Wistar rat assessed as decrease in rise of blood glucose at 5 to 10 mg/kg, po single dose measured up to 4 hrs post dose by oral glucose tolerance test; type: functional, organism-based; method in brief: as §3
smiles,measurement,setting,value
CCOC(=O)C(=O)Nc1nc2ccc(OCC)cc2s1,inhibition,[1],inactive
CCOC(=O)C(=O)Nc1nc2ccc(S(C)(=O)=O)cc2s1,inhibition,[1],inactive
CCOC(=O)C(=O)Nc1nc2ccc(Cl)cc2s1,inhibition,[2],inactive
same,pIC50,[3],5.00
same,pKi,[4],5.10
same,inhibition,[5],Active
same,Activity,Rattus norvegicus [6],30%
same,Activity,Rattus norvegicus [7],>20%
same,inhibition,[8],Active
CCOC(=O)C(=O)Nc1nc2ccc(F)cc2s1,inhibition,[2],inactive
same,pIC50,[3],5.06
same,pKi,[4],5.10
same,inhibition,[5],Active
same,inhibition,[8],Active
CCOC(=O)C(=O)Nc1nc2ccc(C)cc2s1,inhibition,[2],inactive
same,pIC50,[3],4.96
same,Activity,Rattus norvegicus [9],26%
same,pKi,[4],5.21
same,inhibition,[5],Active
same,Activity,Rattus norvegicus [7],>20%
same,inhibition,[8],Active
CCOC(=O)C(=O)Nc1nc2ccc(N)cc2s1,inhibition,[1],inactive
CCOC(=O)C(=O)Nc1nc2ccccc2s1,inhibition,[1],inactive
CCOc1cc(CC(=O)N[C@@H](CC(C)C)c2ccccc2N2CCCCC2)ccc1C(=O)O,Activity,Rattus norvegicus [10],Active
CCOC(=O)C(=O)Nc1nc2ccc([N+](=O)[O-])cc2s1,inhibition,[1],inactive
CCOC(=O)C(=O)Nc1nc2ccc(OC)cc2s1,inhibition,[1],inactive
COc1ccc(Cl)cc1C(=O)NCCc1ccc(S(=O)(=O)NC(=O)NC2CCCCC2)cc1,Activity,Rattus norvegicus [11],Active
same,Activity,Rattus norvegicus [12],Active
